PubChem BioAssay
Calls of active or inactive are those of the source.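 How the source made its calls, unless noted: active means potentiation averaged over duplicate wells exceeding buffer-only control mean by more than 3 SD; inactive means the rest.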

Key:
[1] = nonspecific flux increase, KCNQ1-free cells – parental CHO cells, counter-screen for KCNQ1 potentiator project (AID 493006;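 active means duplicate-averaged activation above buffer control mean plus 5 SD of those controls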); settings: parental CHO-K1 cells, FluxOR thallium flux, at 10 µM; stronger effect = higher value
Summary of the method: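 Assay system: Untransfected host CHO-K1 cells with FluxOR thallium dye | Probe or stimulus: Potassium/thallium depolarization pulse | Schedule: Overnight 37 °C plating, 90 min RT dye, 20 min compound | Detection: Kinetic thallium-flux fluorescence | Read-out: Max-minus-min fluorescence over baseline, percent of buffer-to-R-L3 span | Benchmarks: Low control buffer, high control R-L3 activator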

[2] = molecular target: Potassium voltage-gated channel subfamily KQT member 1 (Homo sapiens) (UniProt P51787); assay: enhancement of KCNQ1 channel thallium flux – FluxOR thallium flux, CHO cells, duplicates, confirmation (AID 493007); settings: KCNQ1 cell line, FluxOR thallium flux fluorescence, at 10 µM; stronger effect = higher value, % of reference activator effect, buffer zero;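 on outcome: cells depolarized by a potassium plus thallium sulfate stimulus after compound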
Summary of the method: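 Material: KCNQ1-expressing CHO cell line; Incubation: FluxOR dye loading 90 min, compound exposure 20 min, room temperature; Detection: FluxOR Tl+ flux fluorescence, 10 s baseline plus 110 s recording; Read-out: percent activation between buffer and R-L3 responses; Control set: buffer-only wells as 0% and R-L3 activator as 100%; Replication: duplicate wells per compound.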

[3] = molecular target: Potassium voltage-gated channel subfamily KQT member 2 (Rattus norvegicus) (UniProt O88943); assay: KCNQ2 thallium flux enhancement – KCNQ2-CHO-K1 cells, selectivity assay for KCNQ1 potentiator project (AID 493009;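 active means mean duplicate potentiation above the buffer control mean plus 5 SD of buffer wells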;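 further: assay conditions were tuned for KCNQ1 rather than KCNQ2 modulators; signal is max minus min fluorescence divided by baseline after thallium stimulus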); settings: FluxOR thallium flux fluorescence, at 10 µM; stronger effect = higher value, scaled: buffer 0, activator control 100
[4] = molecular target: Potassium voltage-gated channel subfamily KQT member 1 (Homo sapiens) (UniProt P51787); assay: KCNQ1 activators by electrophysiology – IonWorks patch clamp, KCNQ1-CHO cells, orthogonal assay for KCNQ1 potentiator project, confirmation (AID 493184;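 active means current rise at least 3 SD above the untreated control mean in each of two repeat wells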); settings: automated patch clamp current, at 10 µM; stronger effect = higher value
Summary of the method: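 assay system = KCNQ1-expressing CHO cells | medium = external bath solution at pH 7.4 | probe or stimulus = 2,000 ms depolarization, -90 to +40 mV | compound dosing = 10 µM final, single point | measured by = automated voltage clamp, amphotericin B perforated patch | measure = percent current increase versus pre-compound level | replication = duplicates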

Chain of Potassium voltage-gated channel subfamily KQT member 1 (Homo sapiens) (P51787 whole entry, looked up): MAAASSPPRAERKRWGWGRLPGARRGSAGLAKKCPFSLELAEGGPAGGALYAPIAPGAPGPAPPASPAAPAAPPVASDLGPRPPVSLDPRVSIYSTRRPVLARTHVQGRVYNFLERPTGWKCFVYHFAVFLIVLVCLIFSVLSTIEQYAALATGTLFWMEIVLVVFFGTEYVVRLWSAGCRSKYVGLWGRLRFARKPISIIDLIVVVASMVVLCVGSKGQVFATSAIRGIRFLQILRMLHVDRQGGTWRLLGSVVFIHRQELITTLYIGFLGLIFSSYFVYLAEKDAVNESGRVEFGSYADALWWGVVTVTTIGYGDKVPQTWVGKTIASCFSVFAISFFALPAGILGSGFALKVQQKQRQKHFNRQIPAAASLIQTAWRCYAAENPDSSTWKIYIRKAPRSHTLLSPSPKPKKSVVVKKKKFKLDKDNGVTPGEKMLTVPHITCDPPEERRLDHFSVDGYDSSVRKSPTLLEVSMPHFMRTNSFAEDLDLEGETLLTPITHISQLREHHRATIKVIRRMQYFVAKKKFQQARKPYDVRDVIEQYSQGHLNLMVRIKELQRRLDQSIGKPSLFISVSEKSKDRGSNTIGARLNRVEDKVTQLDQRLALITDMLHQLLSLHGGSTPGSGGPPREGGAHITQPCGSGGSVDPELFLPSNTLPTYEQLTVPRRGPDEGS
Chain of Potassium voltage-gated channel subfamily KQT member 2 (Rattus norvegicus) (O88943 whole entry, looked up): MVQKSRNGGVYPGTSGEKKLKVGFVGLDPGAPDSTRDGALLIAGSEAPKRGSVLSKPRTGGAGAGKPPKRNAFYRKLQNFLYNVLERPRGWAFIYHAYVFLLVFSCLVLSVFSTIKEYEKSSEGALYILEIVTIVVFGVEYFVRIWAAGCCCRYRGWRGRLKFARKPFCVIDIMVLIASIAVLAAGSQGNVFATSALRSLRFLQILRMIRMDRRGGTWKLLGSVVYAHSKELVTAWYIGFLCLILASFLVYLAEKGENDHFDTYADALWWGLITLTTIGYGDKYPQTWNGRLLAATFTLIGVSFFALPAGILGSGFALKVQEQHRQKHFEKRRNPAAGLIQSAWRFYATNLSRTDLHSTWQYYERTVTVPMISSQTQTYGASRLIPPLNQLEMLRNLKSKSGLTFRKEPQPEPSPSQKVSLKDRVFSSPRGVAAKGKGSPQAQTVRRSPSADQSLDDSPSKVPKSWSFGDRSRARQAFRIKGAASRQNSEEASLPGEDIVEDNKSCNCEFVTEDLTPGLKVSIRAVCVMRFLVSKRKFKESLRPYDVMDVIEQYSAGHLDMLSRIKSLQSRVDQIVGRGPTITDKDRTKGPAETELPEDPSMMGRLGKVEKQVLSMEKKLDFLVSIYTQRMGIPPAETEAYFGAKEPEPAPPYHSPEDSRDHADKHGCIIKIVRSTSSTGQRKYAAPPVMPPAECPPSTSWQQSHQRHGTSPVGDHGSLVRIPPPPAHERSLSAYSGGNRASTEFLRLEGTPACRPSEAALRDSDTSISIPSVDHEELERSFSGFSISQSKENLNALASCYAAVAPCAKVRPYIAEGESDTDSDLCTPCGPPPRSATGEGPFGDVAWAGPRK

Compound	activation [1]	outcome [2]	potentiation [3]	outcome [4]	outcome [1]	outcome [3]	potentiation [2]
Cc1ccccc1OC(=O)n1c(=S)oc2cc(Cl)ccc21	152% (active)	inactive	157% (active)	inactive			
O=C(O)c1ccccc1C(=O)NNc1ccc(Cl)cc1		inactive		inactive	inactive	inactive	
O=C(CNC(=O)c1sc2ccccc2c1Cl)OCc1ccccc1		inactive		inactive	inactive	inactive	
Cc1ccc(SCC2(O)CCN(S(=O)(=O)c3ccc(Cl)cc3)CC2)cc1		inactive		inactive	inactive	inactive	
O=C(COc1ccccc1F)Nc1c2c(nn1-c1ccccc1)CS(=O)(=O)C2		inactive		inactive	inactive	inactive	
Oc1c(N=NC(=S)Nc2ccccc2F)c2ccccc2n1Cc1ccccc1Cl	180% (active)		210% (active)	inactive			81.5% (active)
O=C(NC(=S)Nc1ccccc1N1CCOCC1)c1sc2ccccc2c1Cl				inactive	inactive	inactive	34% (active)
CCCn1nnnc1SCC(=O)c1ccc2c(c1)OCCO2		inactive		inactive	inactive	inactive	
CN(C)S(=O)(=O)c1ccc(Cl)c(NC(=O)CN2CCCCCC2)c1		inactive		inactive	inactive	inactive	
CCOc1ccc(NC(=O)Cn2sc3nc(C)cc(C)c3c2=O)cc1	142% (active)	inactive		inactive		inactive	
COC(=O)c1ccc(CSc2ncnc3c2sc2nc(N4CCOCC4)c4c(c23)CCCC4)o1		inactive		inactive	inactive	inactive	
O=c1c(O)c(-c2cccs2)oc2ccc(Cl)cc12	570% (active)		553% (active)	inactive			128% (active)
CCOc1ccc(S(=O)(=O)Nc2cc(OC)ccc2OC)cc1		inactive		inactive	inactive	inactive	
COc1ccc(OC)c(S(=O)(=O)Nc2ccc3c(c2)N(C(C)=O)CCC3)c1		inactive		inactive	inactive	inactive	
CCOc1ccc2nc(N3C(=O)/C(=C/c4ccc(Cl)cc4)NC3=S)sc2c1	283% (active)		416% (active)	inactive			143% (active)
Cc1ccc(C(=O)N/C(=C\c2ccc(-c3ccccc3[N+](=O)[O-])o2)C(=O)NCCCN2CCOCC2)cc1		inactive		inactive	inactive	inactive	
S=c1[nH]cnc2scc(-c3ccc(Cl)cc3)c12	158% (active)		191% (active)	inactive			47% (active)
Cc1ccc(CN2CCN(/N=C/C(Br)=C\c3ccccc3)CC2)cc1		inactive		inactive	inactive	inactive	
COc1ccc(CCNC(=O)c2ccc(N(C)S(=O)(=O)c3ccc(C)cc3)cc2)cc1OC		inactive		inactive	inactive	inactive	
COc1cccc(CN(C)C(=O)c2cc(COc3ccc4ncccc4c3)on2)c1		inactive		inactive	inactive	inactive	
CN1CCN(c2ccccc2NC(=S)NC(=O)c2cc3ccccc3o2)CC1		inactive		inactive	inactive	inactive	
CCCCc1nc2sc3c(SCCN(C)C)ncnc3c2c2c1CCC2	207% (active)		183% (active)	inactive			122% (active)
O=C(Nc1nc2c(Br)cc(Br)cc2c(=O)s1)C1CCC1	192% (active)		176% (active)	inactive			29% (active)
COC(=O)c1c(NC(=S)Nc2ccc(F)cc2[N+](=O)[O-])sc2c1CCCCC2	160% (active)		180% (active)	inactive			32.5% (active)
COc1ccc(C(=O)NNC(=O)C(=O)NC2CCCCC2)cc1			168% (active)	inactive	inactive		22% (active)
Cc1onc(-c2ccccc2)c1C(=O)N1CCN(S(=O)(=O)c2ccc(OC(F)(F)F)cc2)CC1		inactive		inactive	inactive	inactive	
CCOC(=O)c1ccc(-c2ccc(C3Nc4ccccc4C(=O)N3O)o2)cc1 (stereo not given)		inactive		inactive	inactive	inactive	
CN(C)CCCN1c2ccccc2Sc2ccc(Cl)cc21		inactive		inactive	inactive	inactive	
CCn1c(O)c(N=NC2=NC(=O)CS2)c2ccccc21		inactive	145% (active)	inactive	inactive		
CCOCC(=O)Nc1ccc2c(c1)N(S(=O)(=O)c1cccs1)CCC2		inactive		inactive	inactive	inactive	
